KCNQ1 pot: potentiators or activators of human KCNQ1 potassium channel; hit rate 0.35% among 310,000; P51787; B-score at 10 µM; AID 2648; CHO-K1 KCNQ1, thallium flux FluxOR fluorescence; active compounds read high;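 active means fluorescence ratio B-score, a plate-corrected score, at least three library SD, with initial intensity B-score within 5 SD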
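Test system: CHO-K1 cells stably expressing KCNQ1 / Medium: assay buffer / Also added: depolarizing K+/Tl+ stimulus, K2SO4 and Tl2SO4 each 12.5 mM in 5x stock / Incubation: 90 min dye loading and 20 min compound exposure, both at room temperature / Signal: thallium influx via FluxOR fluorescence, kinetic imaging / Evaluation: B score of baseline-normalized fluorescence ratio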
KCNK9 inh: inhibitors of human KCNK9 two-pore domain potassium channel; HEK293 KCNK9, FluxOR thallium flux fluorescence; active compounds read low; B-score at 10 µM; hit rate 1.2% among 310,000;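 active means ratio B-score over 3 SD below the library mean, with starting fluorescence within 5 SD of its mean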;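 further: negative B-score means less thallium flux so channel inhibition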
KCNK3 block: human KCNK3 channel inhibition, primary screen. CHO-KCNK3 thallium flux, FluxOR fluorescence; active compounds read low. hit rate 0.84% among 340,000. B-score at 10 µM. AID 602410;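 active means B-score under library mean minus 4 SD, starting fluorescence ratio at most library mean plus 5 SD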;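 further: more negative B-score means stronger inhibition of thallium flux through KCNK3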
Target sequence (O14649 whole entry, looked up): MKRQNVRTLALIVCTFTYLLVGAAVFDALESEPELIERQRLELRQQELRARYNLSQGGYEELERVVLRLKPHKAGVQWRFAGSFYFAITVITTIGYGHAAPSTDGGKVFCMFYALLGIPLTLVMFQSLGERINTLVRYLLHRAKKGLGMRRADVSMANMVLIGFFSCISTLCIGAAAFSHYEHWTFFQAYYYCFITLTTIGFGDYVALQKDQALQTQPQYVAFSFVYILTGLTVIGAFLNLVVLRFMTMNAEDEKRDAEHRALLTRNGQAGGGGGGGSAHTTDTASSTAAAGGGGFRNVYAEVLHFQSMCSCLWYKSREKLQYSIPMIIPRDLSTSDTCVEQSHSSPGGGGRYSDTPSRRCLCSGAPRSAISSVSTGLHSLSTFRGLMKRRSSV
KCNQ1 inh: blocks the human KCNQ1 potassium channel; CHO-K1 KCNQ1, FluxOR thallium flux fluorescence; active compounds read high; B-score at 10 µM; hit rate 1.3% among 310,000;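 active means compounds whose thallium flux B-score, printed positive for inhibition, exceeds three library SD while starting fluorescence stays within three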;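 further: channel opened by potassium depolarization with thallium stimulus after 20 min compound exposure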
hERG rescue: compounds protecting human hERG from proarrhythmic drug block; CHO-hERG, FluxOR thallium flux, dofetilide IC70 present; activation (rescue from dofetilide block), less the hit threshold, % at 10 µM; hit rate 0.51% among 310,000;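 active means activation above the mean of controls blocked by dofetilide plus 5 SD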;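 further: thallium influx through hERG after potassium depolarization seen as dye fluorescence rise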
Kir21 block: Kir2.1 (mouse) channel inhibition; HEK293-Kir2.1, FluxOR thallium flux fluorescence; active compounds read low; P35561; B-score at 10 µM; hit rate 0.85% among 310,000;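 active means fluorescence ratio B-score at or below minus 3 SD of library scores, with starting-brightness B-score within 2 SD, cut at about -4.2 in these data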;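 further: channel flux triggered by added potassium and thallium sulfate stimulus; B-score of peak minus minimum fluorescence over baseline after thallium stimulus; more negative B-score means stronger Kir2.1 block with less thallium influx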
KCNK9 inh conf: human KCNK9 inhibitor confirmation. shares compounds with KCNK9 inh. HEK293 KCNK9 cells, FluxOR thallium flux fluorescence. inhibition, % at 10 µM. hit rate 43% among 4,900;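 active means thallium signal inhibited by more than 5 SD of the compound-free buffer control wells, on both duplicate plates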;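 further: 0% = assay buffer control wells without compound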
Kir21 sel: tests whether KCNK9 modulators also affect mouse Kir2.1; shares compounds with KCNK9 inh; hit rate 4% among 4,900; Kir2.1 cells, FluxOR thallium flux fluorescence; inhibition, % at 10 µM;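 active means thallium signal drop more than 5 SD beyond the mean of the no-compound control wells, seen in both duplicate plates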;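 further: signal is fluorescence rise after thallium addition divided by baseline fluorescence; plate controls were assay buffer only for no effect and full block by chlorpromazine control for full effect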
HEK293 Tl ctr: non-induced cell nonspecific activity of KCNK9 modulators; shares compounds with KCNK9 inh; non-induced KCNK9-HEK293, FluxOR thallium flux; inhibition, % at 10 µM; hit rate 40% among 4,900;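 active means thallium signal drop beyond 5 SD of the untreated control mean, on both duplicate plates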;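 further: plate controls were buffer only IC0 wells for no effect and SID17386958 at its maximal inhibitory level for full effect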
Starred values were filed as active, the others as inactive; i = inactive; . = no result shown. Hits are enriched below; roughly 3.7% of the tested compounds scored in any of these assays.

SMILES	KCNQ1 pot	KCNK9 inh	KCNK3 block	KCNQ1 inh	hERG rescue	Kir21 block	KCNK9 inh conf	Kir21 sel	HEK293 Tl ctr
Cc1nc(N2CCN(c3ccccn3)CC2)c2c(C)c(C(=O)N3CCN(c4ccccc4F)CC3)sc2n1	i	i	i	i	-11	1.3	.	.	.
Cc1nonc1NC(=O)CSc1nc2ccccc2o1	i	i	i	i	-8	-0.61	.	.	.
C#CCOc1ccc(Cl)cc1/C=N/O	i	i	i	i	-3	-1.4	.	.	.
CC(C)C[C@H](NC(=O)c1nc[nH]c1C(=O)NCc1ccc(CNC(=O)OC(C)(C)C)cc1)C(=O)OC(C)(C)C	i	-8.8*	i	i	-7	-1	32%*	i	29%*
COc1ccccc1/C=C(/C(=O)OCC(=O)Nc1ccccc1C(C)C)c1ccccc1	i	-9.5*	i	i	-5	0.14	51%*	i	39%*
Cc1cc(N2CCCCC2)n2ncc(-c3ccc(Cl)cc3)c2n1	i	-11*	i	i	-12	0.6	54%*	i	36%*
CCN(c1ccccc1)S(=O)(=O)c1cccc(C(=O)NCC(c2ccc(F)cc2)N2CCOCC2)c1 (stereo not drawn)	.	.	i	.	.	.	.	.	.
CCOc1ccccc1NC(=O)N1CCC(C(=O)c2ccc(F)cc2)CC1	i	-10*	i	i	-20	-0.62	42%*	i	36%*
COc1ccc(-c2n[nH]c3c2CN(C(=O)c2ccccc2)CC3)cc1	i	i	i	i	-9	1.2	i	i	i
COCCN(C(=O)c1ccc(-c2ccc(Cl)cc2)o1)c1c(N)n(Cc2ccccc2)c(=O)[nH]c1=O	i	i	i	i	-8	1.2	.	.	.
COc1cc(/C=N/OCC(=O)NC2CCCCC2)ccc1OCc1ccccc1	i	i	i	i	-2	-0.55	.	.	.
CCOC(=O)Cn1c(S(=O)(=O)Cc2cccc(F)c2)nc(-c2ccccc2)c1-c1ccccc1	i	-11*	i	i	-7	0.39	50%*	i	30%*
O=C(Nc1ccc(Br)cc1)C1CCN(C(=O)c2ccc(F)cc2)CC1	i	i	i	i	-5	-0.85	i	i	i
CCOC(=O)C(CSCc1ccccc1)NC(=O)OC(C)(C)C (stereo not drawn)	i	i	i	i	-6	-4.3*	i	i	i
Cc1cccc(NC(=O)C2(c3ccc([N+](=O)[O-])cc3)CCCC2)c1	i	i	i	6*	-8	-2.6	i	i	i
O=S(=O)(c1ccccc1)N(CC(O)Cn1c2ccccc2c2ccccc21)c1ccccc1 (stereo not drawn)	i	-11*	i	i	-13	-0.48	40%*	i	25%*
O=C(Cc1ccsc1)N1CCc2c([nH]c3ccccc23)C1c1ccccn1 (stereo not drawn)	i	i	i	i	-7	-1.3	.	.	.
CCOC(=O)C1C(=O)C=C(/C=C/c2ccc(N(C)C)cc2)CC1c1ccccc1 (stereo not drawn)	i	-8.2*	i	8*	-28	-7.1	46%*	38%*	64%*
O=C(CCc1ccc(O)cc1)c1c(O)cc(O)cc1O	i	i	i	i	-33	0	.	.	.
COc1ccc(NC(=O)CN2CCN(c3c(C)cccc3C)CC2)cc1	i	i	i	i	-8	0.65	i	i	i
C(=N\n1cnnc1)/c1ccccn1	i	i	i	i	-12	-1	.	.	.
O=C(CN(CC1CCCO1)C(=O)CNS(=O)(=O)c1ccc(F)cc1)NCc1ccccc1 (stereo not drawn)	i	i	i	i	-1	-0.33	.	.	.
O=C(CCc1ccccc1)N1CCCC(Nc2ccc(F)cc2)C1 (stereo not drawn)	i	i	i	i	-6	-0.66	i	i	i
O=C(Cc1cn(Cc2cccc(Cl)c2)c2ccccc12)N1CCCCCC1	i	-11*	i	i	-11	2.2	54%*	36%*	38%*
CCOc1ccc(N(C)S(=O)(=O)c2cc(-c3cc(C)no3)ccc2C(C)C)cc1	i	-9.5*	i	i	-19	1.2	52%*	i	42%*
SMILES	KCNQ1 pot	KCNK9 inh	KCNK3 block	KCNQ1 inh	hERG rescue	Kir21 block	KCNK9 inh conf	Kir21 sel	HEK293 Tl ctr
CCN(C(=S)Nc1cccnc1)c1cccc2ccccc12	i	i	i	i	-15	-0.86	.	.	.
O=C(CN(Cc1ccc(F)cc1)C(=O)CCC(=O)Nc1nccs1)NCC1CCCO1 (stereo not drawn)	i	i	i	i	-3	0.87	.	.	.
COc1ccc(C)cc1S(=O)(=O)N1CCN(C/C=C/c2ccccc2)CC1	.	.	i	.	.	.	.	.	.
CCOC(=O)CN1C(=O)C(Sc2n[nH]c(-c3ccc(O)cc3)n2)CCc2ccccc21 (stereo not drawn)	i	-9.4*	i	i	-20	1.3	36%*	i	i
O=C(OCC#CCSc1nnc(-c2ccc(Br)cc2)o1)c1cccs1	i	-12*	i	i	-9	-0.91	i	i	40%*
Fc1ccc(-[n+]2nc(Nc3ccccc3)sc2-c2c3ccccc3cc3ccccc23)cc1	i	-12*	i	11*	-21	-1.2	34%*	i	i
COc1ccc(C)cc1NC(=O)C1CCCN1S(=O)(=O)c1ccccc1F (stereo not drawn)	.	.	i	.	.	.	.	.	.
CCOC(=O)/C(=N\Nc1cccc(C(F)(F)F)c1)N(CCOC)CCOC	i	-8.3*	i	i	-13	-2	44%*	i	34%*
Cc1ccc(NS(=O)(=O)c2cccc(C(=O)N3CCCCCC3)c2)cc1	i	i	i	i	-13	-1.6	.	.	.
C=C(C)COc1ccc(-c2ncncc2-c2ccc(Br)cc2)c(O)c1	i	i	i	i	-5	0.37	i	i	i
